Assay results as given in ChEMBL document CHEMBL5376028, “Discovery of dual-action phenolic 4-arylidene-isoquinolinones with antioxidant and α-glucosidase inhibition activities” (RSC Med Chem, 2024).
Activity calls are given as the source filed them. The calls are words filed in the database; no cut-off is given here.

Experiments:
[1] = Antioxidant activity assessed as DPPH radical scavenging activity at 100 uM incubated for 30 mins in dark by absorbance based analysis relative to control; format: functional
In short: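 The compound in DMSO was mixed with DPPH in EtOH (final 100 μM). It was incubated 30 min at 37 °C with stirring in the dark, and absorbance was read at 515 nm. Scavenging % = (C − E) × 100/C against the DPPH control.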

[2] = test system: Brain; test: Antioxidant activity in Wistar rat brain homogenate assessed as inhibition of FeSO4-induced lipid peroxidation by measuring TBARS scavenging activity at 100 uM preincubated with compound for 30 mins followed by FeSO4 addition and measured after 1 hrs by absorbance based microplate reader relative to control; format: functional, tissue-based; parameters: scale not given: the % may be the effect or the level left; conditions: time 90.0 min
In short: (§1)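 Whole brains of adult male Wistar rats (200–250 g) were homogenized 1/10 in PBS pH 7.4 and spun at 800 rcf. The supernatant was adjusted to 2.666 mg protein/mL and preincubated with EDTA and compound in DMSO for 30 min at 37 °C. FeSO₄ (final 10 μM) was added for 1 h at 37 °C. TBA/TCA reagent was added, then heating at 80 °C, and A540 was read against a TMP standard curve. Inhibition % was calculated versus the DMSO control; α-tocopherol served as the standard. IC₅₀ came from linear regression, mean ± SEM of three experiments.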

[3] = molecular target: Alpha-glucosidase (Saccharomyces cerevisiae S288c, UniProt P53341+P38158+P07265); test: Inhibition of Saccharomyces cerevisiae alpha-glucosidase using p-nitrophenyl-alpha-D-glucopyranoside as substrate pre-incubated for 10 mins followed by substrate addition and measured after 15 mins by absorbance based analysis; format: protein assay
[4] = test system: Brain; test: Antioxidant activity in Wistar rat brain homogenate assessed as inhibition of FeSO4-induced lipid peroxidation preincubated with compound for 30 mins followed by FeSO4 addition and measured after 1 hrs by TBARS assay; format: functional, tissue-based; in short: as §1
[5] = test system: Mus musculus; test: Anti-hyperglycemic activity in CDI mouse assessed as decrease in blood glucose level at 50 mg/kg preadministered with compound for 30 mins followed by sucrose administration and measured after 30 mins by oral sucrose tolerance test relative to control; format: functional
In short: (§2)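 Sucrose 3 g kg⁻¹ given orally 30 min later. Caudal vein blood glucose measured by glucometer at 0, 0.5, 1, 1.5, 2 and 3 h; % variation of glycemia calculated relative to the 0 h level.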

[6] = Antioxidant activity assessed as hydroxyl radical scavenging activity by Electron Paramagnetic Resonance based spectrophotometric analysis; format: functional; conditions: dose 3-106 µM
In short: (§3)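 Hydroxyl radicals came from a Fenton reaction: FeSO₄·7H₂O 20 μM (acid water, pH 2.5) plus H₂O₂ 200 μM, with DMPO 6000 μM spin trap in PBS pH 7.4. The compound in acetone was tested at final 106, 60, 10.66 and 3.3 μM. The DMPO–OH quartet was recorded by EPR (9.44 GHz, 8 mW, 0.1 mT modulation, 120 s sweep), and intensity was taken from the second-peak height.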

[7] = Antioxidant activity assessed as hydroxyl radical scavenging activity by measuring fluorescence intensity at 10 uM by Electron Paramagnetic Resonance based spectrophotometric analysis (reference value: 610 a.u.); format: functional
In short: (§4)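 Hydroxyl radicals generated by Fenton reaction: FeSO₄·7H₂O 20 μM (in acid water, pH 2.5) plus H₂O₂ 200 μM, with DMPO 6000 μM spin trap in PBS pH 7.4. Compound added in acetone at final 106, 60, 10.66 or 3.3 μM. The DMPO–OH quartet was recorded by EPR as the first derivative in a quartz flat cell, at 9.44 GHz, 8 mW microwave power, 0.1 mT modulation width. Intensity was taken as peak height of the second signal.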

[8] = test system: Mus musculus; test: Anti-hyperglycemic activity in CDI mouse assessed as reduction in blood glucose level at 100 mg/kg preadministered with compound for 30 mins followed by sucrose administration and measured upto 3 hrs by oral sucrose tolerance test relative to control; format: functional; parameters: scale not given: the % may be the effect or the level left; conditions: time < 3.5 hrs; in short: as §2
[9] = test system: Mus musculus; test: Anti-hyperglycemic activity in CDI mouse assessed as blood glucose concentration at 50 mg/kg preadministered with compound for 30 mins followed by sucrose administration and measured after 3 hrs by oral sucrose tolerance test relative to control; format: functional; conditions: time 3.5 hrs; in short: as §2
[10] = Antioxidant activity assessed as hydroxyl radical scavenging activity by measuring fluorescence intensity at 3 uM by Electron Paramagnetic Resonance based spectrophotometric analysis (reference value: 610 a.u.); format: functional; in short: as §4
[11] = Antioxidant activity assessed as inhibition of hydroxyl radical at 106 uM by Electron Paramagnetic Resonance based spectrophotometric analysis relative to control; format: functional; in short: as §3
[12] = test system: Mus musculus; test: Anti-hyperglycemic activity in CDI mouse assessed as reduction in blood glucose level preadministered with compound for 30 mins followed by sucrose administration and measured upto 3 hrs by oral sucrose tolerance test; format: functional, organism-based; conditions: dose 50-100 mg/kg, time <= 3.5 hrs; in short: as §2
[13] = Antioxidant activity assessed as hydroxyl radical scavenging activity by measuring fluorescence intensity at 106 uM by Electron Paramagnetic Resonance based spectrophotometric analysis (reference value: 610 a.u.); format: functional; in short: as §4
[14] = Antioxidant activity assessed as reduction in hydroxyl concentration at 10 uM by Electron Paramagnetic Resonance based spectrophotometric analysis relative to control; format: functional; parameters: scale not given: the % may be the effect or the level left; in short: as §3
[15] = Antioxidant activity assessed as hydroxyl radical scavenging activity by measuring fluorescence intensity at 60 uM by Electron Paramagnetic Resonance based spectrophotometric analysis (reference value: 610 a.u.); format: functional; in short: as §4
[16] = molecular target: T1, Alpha-glucosidase (Saccharomyces cerevisiae S288c) (UniProt P53341+P38158+P07265); test: Mixed type inhibition of Saccharomyces cerevisiae alpha-glucosidase using p-nitrophenyl-alpha-D-glucopyranoside as substrate at 1 to 2 times of IC50 pre-incubated for 10 mins followed by substrate addition and measured after 15 mins by Lineweaver-Burk plot analysis; format: protein assay; conditions: time 25.0 min
In short: (§5)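 The same α-glucosidase protocol was used, with enzyme and inhibitor preincubated 10 min. Reactions were started with PNPG varied from 1 to 23.1 mM at 37 °C, quenched with […] and read at 405 nm. […] Mode was assigned from Lineweaver–Burk plots.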

[17] = Toxicity in CDI mouse; conditions: in vivo
[18] = molecular target: T1, Alpha-glucosidase (Saccharomyces cerevisiae S288c); test: Non-competitive inhibition of Saccharomyces cerevisiae alpha-glucosidase using p-nitrophenyl-alpha-D-glucopyranoside as substrate at 1 to 2 times of IC50 pre-incubated for 10 mins followed by substrate addition and measured after 15 mins by Lineweaver-Burk plot analysis; format: protein assay; conditions: time 25.0 min; in short: as §5
[19] = test system: Mus musculus; test: Anti-hyperglycemic activity in CDI mouse assessed as reduction in blood glucose level at 50 mg/kg measured for 7 hrs by oral glucose tolerance test; format: functional, organism-based
[20] = test system: COS-7; test: Cytotoxicity against African green monkey COS-7 cells at 50 uM; format: toxicity, cell-based; conditions: chlorocebus aethiops, cos-7, 50 µM
[21] = test system: Mus musculus; test: Anti-hyperglycemic activity in CDI mouse assessed as reduction in glucose AUC at 50 mg/kg measured for 7 hrs by oral glucose tolerance test; format: functional, organism-based
[22] = molecular target: T1, Alpha-glucosidase (Saccharomyces cerevisiae S288c); test: Mixed type inhibition of Saccharomyces cerevisiae alpha-glucosidase using p-nitrophenyl-alpha-D-glucopyranoside as substrate at 0.5 to 1 times of IC50 pre-incubated for 10 mins followed by substrate addition and measured after 15 mins by Lineweaver-Burk plot analysis; format: protein assay; conditions: time 25.0 min; in short: as §5
[23] = Rattus norvegicus, Wistar, Brain

Row | Compound | Activity [1] [%] | Activity [2] [%] | IC50 [3] [µM] | IC50 [4, 23] [µM] | also measured
1 | COc1ccc2c(c1)/C(=C\c1ccc(O)c(OC)c1)C(=O)N(c1ccc(C(C)C)cc1)C2C(=O)NC(C)(C)C (stereo not given) | 69.2 | 95.4 | 31.5 | 11.3 | 
2 | COc1cc(/C=C2/C(=O)N(c3ccc(F)cc3)C(C(=O)NC3CCCCC3)c3ccccc32)cc(OC)c1O (stereo not given) | 36.1 | 96.8 | 57.2 | 2.9 | 
3 | VITAMIN E [listing 1 of 2 here] |  |  |  |  | IC50 [4]: 6.8 µM
4 | COc1cc(/C=C2/C(=O)N(Cc3ccccc3)C(C(=O)NC3CCCCC3)c3ccccc32)cc(OC)c1O (stereo not given) | 36.2 | 96.8 | 61.3 | 2.2 | 
5 | COc1cc(/C=C2/C(=O)N(c3ccc(C)cc3)C(C(=O)NC3CCCCC3)c3ccccc32)cc(OC)c1O (stereo not given) | 37.5 | 96.5 | 44.4 | 3.5 | 
6 | COc1cc(/C=C2/C(=O)N(c3ccccc3)C(C(=O)NC3CCCCC3)c3ccccc32)ccc1O (stereo not given) | 66.8 | 95.5 | 50.5 | 19.2 | 
7 | COc1cc(/C=C2/C(=O)N(c3ccc(F)cc3)C(C(=O)NC3CCCCC3)c3ccccc32)ccc1O (stereo not given) | 67.3 | 90.5 | 52.5 |  | 
8 | CC(C)c1ccc(N2C(=O)/C(=C/c3ccccc3)c3ccccc3C2C(=O)NC(C)(C)C)cc1 (stereo not given) | 0 | 6.1 | 50.6 |  | 
9 | COc1cc(/C=C2/C(=O)N(c3ccc(O)cc3)C(C(=O)NC3CCCCC3)c3ccccc32)ccc1O (stereo not given) | 72.2 | 96.4 | 92.8 | 22.7 | 
10 | VITAMIN E [listing 2 of 2 here] | 87.4 | 79.1 |  |  | 
11 | COc1cc(/C=C2/C(=O)N(c3ccccc3)C(C(=O)NC3CCCCC3)c3ccccc32)cc(OC)c1O (stereo not given) | 40.6 | 97.8 | 60.1 | 4.8 | 
12 | COc1cc(/C=C2/C(=O)N(c3ccc(C(F)(F)F)cc3)C(C(=O)NC3CCCCC3)c3ccccc32)cc(OC)c1O (stereo not given) | 89.9 | 99.4 | > 100 | 1.6 | Activity ([5]; time 60.0 min): Active
13 | COc1cc(/C=C2/C(=O)N(c3ccc(C(C)C)cc3)C(C(=O)NC3CCCCC3)c3ccccc32)cc(OC)c1O (stereo not given) | 35.4 | 97.7 | 33.1 | 1.4 | Activity [6]: Dose-Dependent Effect; Flu intensity [7]: 412 a.u.; Activity [8]: 54%; Activity [9]: 29%; Flu intensity [10]: 464 a.u.; inhibition [11]: 76%; Activity ([5]; time 60.0 min): Active; Activity [12]: Dose-Dependent Effect; Flu intensity [13]: 150 a.u.; Activity [14]: 25%; Flu intensity [15]: 256 a.u.
14 | COc1cc(/C=C2/C(=O)N(Cc3ccccc3)C(C(=O)NC3CCCCC3)c3ccccc32)ccc1O (stereo not given) | 77.1 | 93.1 | 50.1 |  | 
15 | COc1cc(/C=C2/C(=O)N(c3ccc(C(C)C)cc3)C(C(=O)NC3CCCCC3)c3ccccc32)ccc1O (stereo not given) | 68 | 95.7 | 14.8 | 17.2 | Activity ([5]; time 60 min, 1 h): 17%; inhibition [16]: Active
16 | COc1cc(/C=C2/C(=O)N(c3ccc(C(F)(F)F)cc3)C(C(=O)NC3CCCCC3)c3ccccc32)ccc1O (stereo not given) | 65.9 | 64.3 | 13.7 |  | Activity [17]: Non-Toxic; inhibition [18]: Active; Activity [19]: inactive; Activity ([5]; time 60 min, 1 h): 26%; Activity [20]: Non-Toxic; Activity [21]: inactive
17 | COc1cc(/C=C2/C(=O)N(c3ccc(C(C)C)cc3)C(C(=O)NC(C)(C)C)c3ccccc32)ccc1O (stereo not given) | 67.3 | 92.4 | 68 |  | 
18 | COc1cc(/C=C2/C(=O)N(c3ccc(C)cc3)C(C(=O)NC3CCCCC3)c3ccccc32)ccc1O (stereo not given) | 72.7 | 70.7 | 30.2 |  | inhibition [22]: Active; Activity [17]: Non-Toxic; Activity [8]: 41%; Activity [9]: 20%; Activity [19]: inactive; Activity ([5]; time 60.0 min): Active; Activity [20]: Non-Toxic; Activity [12]: Dose-Dependent Effect; Activity [21]: inactive
19 | COc1cc(/C=C2/C(=O)N(c3ccc(O)cc3)C(C(=O)NC3CCCCC3)c3ccccc32)cc(OC)c1O (stereo not given) | 33.1 | 98 | > 100 | 9.8 | 
20 | O=c1c(O)c(-c2ccc(O)c(O)c2)oc2cc(O)cc(O)c12 | 97.9 | 95.7 |  |  | 
21 | COc1cc(/C=C2/C(=O)N(c3ccc(C(C)C)cc3)C(C(=O)NC(C)(C)C)c3ccccc32)cc(OC)c1O (stereo not given) | 37.6 | 96.8 | > 100 | 2.4 | 
